These results are taken from paper PMC6272098 (Cancer Science, 2018).

The conditions of data set [1]: 21-day oral dosage in mice ref 22; cited from earlier work.
For data set [2], the system named is tankyrase, Axin1/2, β-catenin. In words: Western blot analysis of pharmacodynamic biomarkers in COLO-320DM cells. Particulars: 16 h. It counts as cell-based, human. Put shortly:
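Cells cultured in RPMI-1640 with 10% heat-inactivated FBS were treated for 16 h. Whole cell lysates were then analysed by western blot.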

In data set [3] the test system is RKO cells. Briefly: BrdU assay. It is filed as cell-based, human. As to conditions: 48 h. The method, boiled down: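 Cells were kept in DMEM with 10% FBS, treated for 48 h, then assayed for BrdU incorporation. DNA synthesis was compared with DMSO-treated (basal) cells by Tukey-Kramer test. Experiments were repeated at least twice; representative data are shown with standard deviation.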
For orientation: Uptake of a labelled nucleoside into DNA is a usual measure of proliferation.

Data set [4] deals with non-phosphorylated (active) β-catenin. Briefly: Immunofluorescence staining of active β-catenin in COLO-320DM cells. It counts as cell-based, human. As to conditions: 1 μmol/L, 16 h, DMSO 100%. Put shortly: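 Cells were exposed to 1 μmol/L test compound for 16 h, then immunostained with anti-non-phosphorylated β-catenin antibody (D13A1, 1:500) and counterstained with DAPI. Fluorescence images were quantified, and intensity was expressed relative to DMSO-treated cells (100%).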

Data set [5] relates to TCF/LEF reporter activity. Briefly: TCF/LEF luciferase reporter assay, COLO-320DM. It is filed as cell-based, human. Particulars: 30 h. Put shortly:
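Cells were transfected with TCF reporter vectors (including pTcf7wt-luc), then exposed to test compound for 30 h and luciferase activity was read. Comparison was by Tukey-Kramer test against pTcf7wt-luc-transfected DMSO-treated cells.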
For orientation: A reporter such as luciferase makes a cellular process visible.

The test system of data set [6] is COLO-320DM cells. Briefly: BrdU assay. It is filed as cell-based, human. As to conditions: 48 h. Put shortly:
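Cells were grown in RPMI-1640 with 10% heat-inactivated FBS and exposed to test compound for 48 h before BrdU incorporation was measured. Tukey-Kramer comparison was against DMSO-treated cells. Experiments were repeated at least twice; representative results are shown with standard deviation.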

Data set [7] deals with TCF/LEF reporter activity. Briefly: TCF/LEF luciferase reporter assay, L-Wnt3A-stimulated HEK293T. It counts as cell-based. As to conditions: 30 h. Put shortly: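 HEK293T cells were transfected with TCF luciferase reporters. Conditioned medium from L or L‐Wnt3A cells, prepared per the ATCC protocol, was added together with test compound, and luciferase was read after 30 h. Comparison was by Tukey-Kramer test against pTcf7wt-luc-transfected DMSO controls.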

Turning to `COc1ccc(C2(CNC(=O)c3ccc(NC(=O)c4ccco4)cc3)CCOCC2)cc1` [JW55], the “Body weight and small intestine histology in mice” value in data set [1] is reported as “no body weight alterations or histological changes in the small intestine”.

For `O=C(c1cc(Cc2n[nH]c(=O)c3ccccc23)ccc1F)N1CCN(C(=O)C2CC2)CC1` [olaparib], the “Tankyrase, Axin1/2 and β-catenin protein levels (western blot)” value in data set [2] is “did not affect”. Further, the entries for the “DNA synthesis (BrdU)” value in data set [3], in data set [6] (10 μmol/L) and in data set [6] (concentrations up to 3 μmol/L) were “resistant”, “marginally inhibited” and “no effects”, respectively. In addition, in data set [3] (10 μmol/L), the “DNA synthesis (BrdU) relative to basal level” value is “half”. Further, the “Immunofluorescence intensity of active β-catenin” value in data set [4] turned out to be 106%. Moreover, the TCF/LEF reporter activity entry in data set [5] was “no effect”. The TCF/LEF luciferase activity result in data set [7] is recorded as “only marginally inhibited”.
